Assay outcomes from PubChem.
Sampled rows, rich in hits. Any-hit rate of the full collection: about 3.1%.
UBC9 SUMO inh: inhibitors of human SUMOylation (UBC9). P63279. HTRF SUMOylation assay, SAE1/SAE2 + UBC9, in vitro. inhibition, % at 35 µM. actives 0.36% (n = 290,000). AID 2006; in the data active means inhibition above about 50%, passing the limit was not always enough
Target sequence (P63279 whole entry, looked up): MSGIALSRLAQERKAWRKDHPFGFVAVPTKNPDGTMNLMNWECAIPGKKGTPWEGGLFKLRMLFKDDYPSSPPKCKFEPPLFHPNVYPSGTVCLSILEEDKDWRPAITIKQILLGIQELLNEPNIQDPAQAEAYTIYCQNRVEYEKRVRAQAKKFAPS
PHOSPHO1 block: blocks human PHOSPHO1 phosphatase activity. AID 1565. Q8TCT1. recombinant PHOSPHO1, absorbance phosphatase assay. inhibition, % at 13.3 µM. actives 1.1% (n = 290,000); in the data active means inhibition above about 60%
Target sequence (Q8TCT1 whole entry, looked up): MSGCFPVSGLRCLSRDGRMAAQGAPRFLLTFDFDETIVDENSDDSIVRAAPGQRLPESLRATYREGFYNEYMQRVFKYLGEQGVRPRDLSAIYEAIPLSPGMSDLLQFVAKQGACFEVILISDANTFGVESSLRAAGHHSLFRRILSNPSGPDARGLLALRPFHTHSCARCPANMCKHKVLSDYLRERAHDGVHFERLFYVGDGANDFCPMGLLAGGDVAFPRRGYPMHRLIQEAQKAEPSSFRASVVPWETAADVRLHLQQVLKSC
NS3 helicase inh: blocks Hepatitis C virus NS3 helicase unwinding; inhibition, % at 10.9 µM; actives 0.56% (n = 290,000); NS3 helicase DNA unwinding, Cy5 molecular beacon fluorescence;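 active means inhibition above the mean of all tested compounds plus 3 SD, set per campaign, cut at about 35% in these data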;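 further: 0% = DMSO wells and 100% = thioflavine S control wells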
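Material: hepatitis C virus NS3 helicase domain fragment enzyme; measured by: Cy5 fluorescence, 0 and 60 min reads; control set: DMSO and thioflavine S; incubation: 60 min unwinding reaction at 25 °C after ATP addition; read-out basis: % inhibition from 60/0 min fluorescence ratio, DMSO 0%, thioflavine S 100%; repeats: singlicate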
VIM-2 inh: blocks Pseudomonas aeruginosa VIM-2 metallo-beta-lactamase; purified VIM-2, nitrocefin hydrolysis, epi-absorbance fluorescence; inhibition, % at 5.6 µM; actives 0.89% (n = 290,000); AID 1527;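 active means inhibition above the mean of all tested compounds plus 3 SD, cutoff set per screening run, cut at about 7.5% in these data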;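 further: red hydrolysis product quenches plate fluorescence so inhibitors raise well fluorescence; 0% = enzyme with DMSO and 100% = DMSO without enzyme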
HCV core dimer: blocks dimerization of HCV core protein; AID 1899; inhibition, % at 5 µM; actives 0.33% (n = 300,000); TR-FRET GST/Flag-core106 dimerization, 1536-well;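 active means inhibition above the mean of all tested compounds plus 3 SD, set per screening campaign, cut at about 45% in these data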
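System: GST/Flag-tagged HCV core106 proteins. Incubation: compound-protein-antibody incubation 4 h at 22.5 °C. Technique: HTRF with 340 nm excitation, 617/671 nm emission. Medium: KF-containing HEPES buffer, pH 7.45, DTT, CHAPS, BSA. Read-out: inhibition (%) from 671 over 617 nm ratio. Also added: Eu(K)-anti-GST 90 ng/mL plus XL665-anti-Flag 1 µg/mL.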
IMP-1 inh-1: inhibitors of Pseudomonas aeruginosa IMP-1 metallo-beta-lactamase | purified IMP-1, nitrocefin hydrolysis, epi-absorbance fluorescence | actives 0.45% (n = 290,000) | inhibition, % at 5.6 µM;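 active means inhibition above the mean plus 3 SD of all compounds in the same screening run, cut at about 4.5% in these data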;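 further: 0% = IMP-1 with DMSO and 100% = DMSO wells lacking enzyme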
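Assay system: purified recombinant IMP-1 beta-lactamase. Input: IMP-1 0.2 nM before substrate addition. Buffer or medium: Zinc- and detergent-supplemented HEPES buffer, pH 7.1. Schedule: 25 °C, 15 min preincubation, 25 min reaction. Signal: Epi-absorbance fluorescence, 480 nm excitation, 530 nm emission. Evaluation: percent inhibition from optical density relative to buffer-blank wells.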
IMP-1 inh-2: blocks IMP-1 metallo-beta-lactamase in VIM-2 selectivity screen; shares compounds with VIM-2 inh; purified IMP-1, nitrocefin hydrolysis, epi-absorbance fluorescence; inhibition, % at 5.6 µM; 1,300 tested, under 10 active; call rule not given here;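 further: 0% = enzyme with vehicle and 100% = vehicle without enzyme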
VIM-2 FRET ctr: VIM-2 FRET inhibition, artifact counter-screen; shares compounds with VIM-2 inh; purified VIM-2, CCF2 FRET substrate hydrolysis; inhibition, % at 5.6 µM; actives 23% (n = 1,300);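 active means inhibition above the mean of all tested compounds plus 3 SD, cut at about 19% in these data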;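 further: 0% = VIM-2 plus DMSO and 100% = no enzyme wells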
TEM-1 inh: selectivity counter-screen for VIM-2 inhibitors: E. coli TEM-1 inhibitors; Purified TEM-1, nitrocefin hydrolysis, epi-absorbance fluorescence; shares compounds with VIM-2 inh; actives 3% (n = 1,300); inhibition, % at 5.6 µM;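 active means inhibition above that campaign's mean inhibition plus 3 SD, cut at about 0.46% in these data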;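 further: 0% = TEM-1 with DMSO and 100% = TEM-1 with 100 µM potassium clavulanate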
Target sequence (P62593 whole entry, looked up): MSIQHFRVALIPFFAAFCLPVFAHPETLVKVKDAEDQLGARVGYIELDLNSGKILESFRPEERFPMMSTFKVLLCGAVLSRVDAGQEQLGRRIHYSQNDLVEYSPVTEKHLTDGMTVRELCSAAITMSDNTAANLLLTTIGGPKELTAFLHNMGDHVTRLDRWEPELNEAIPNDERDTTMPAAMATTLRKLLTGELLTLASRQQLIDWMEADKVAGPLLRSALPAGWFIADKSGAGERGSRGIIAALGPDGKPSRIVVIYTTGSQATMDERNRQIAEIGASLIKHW
VIM-2 inh conf: confirmation of P. aeruginosa VIM-2 metallo-beta-lactamase inhibitors | inhibition, % at 5.6 µM | AID 2187 | purified VIM-2, nitrocefin hydrolysis, epi-absorbance | actives 96% (n = 1,300) | shares compounds with VIM-2 inh;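 active means inhibition of the VIM-2 beta-lactamase enzyme above about 11% from the earlier first-round screen, limit read from the data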;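 further: 0% = VIM-2 with DMSO and 100% = buffer wells without enzyme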
* = called active by the depositor; . = not tested or not shown.

SMILES	UBC9 SUMO inh	PHOSPHO1 block	NS3 helicase inh	VIM-2 inh	HCV core dimer	IMP-1 inh-1	IMP-1 inh-2	VIM-2 FRET ctr	TEM-1 inh	VIM-2 inh conf
O=C(NCCCn1ccnc1)c1nn2c(C(F)(F)F)cc(-c3ccccc3)nc2c1Cl	15	-8	-7	27*	-6	-3	-3	-12	-4	53*
COc1ccc(CCN2CC(C(=O)N(C)CCn3nc(C)cc3C)CCC2=O)cc1 (stereo unspecified)	1	7	9	1	4	-3	.	.	.	.
CCOC(=O)c1ccccc1NC(=O)C1CC(=O)N(c2ccccc2)C1 (stereo unspecified)	-5	51	1	-5	-2	-4	.	.	.	.
COc1cc(/C=C2\SC(=S)N(CCC(=O)N3CCN(C)CC3)C2=O)cc(OC)c1OC	9	6	-63	15*	5	2	-2	1	-6	25*
COc1cnc(-c2ccccn2)nc1Oc1cccc(Cl)c1	9	24	-2	17*	-8	-4	-4	-31	-4	36*
COc1ccc(S(=O)(=O)N2CCCCC2)cc1C(=O)N1CCCC1	7	17	-2	-3	.	-1	.	.	.	.
O=Nc1c2nc3ccccc3n(O)c-2c2ccccc12	16	18	-1	16*	-13	-5	-4	-1	-5	27*
Cc1c(OC(C)C(=O)NCc2ccccn2)ccc2c3c(c(=O)oc12)CCC3 (stereo unspecified)	7	-11	1	19*	5	-1	-2	2	-5	28*
CC(Oc1ccc2c3c(c(=O)oc2c1)CCC3)C(=O)NCCCn1ccnc1 (stereo unspecified)	12	29	1	27*	-7	-2	-3	-1	-6	39*
COc1cc(OC)c2cc(C(=O)N[C@@H](Cc3ccccc3)C(=O)O)n(C)c2c1	6	45	1	-1	.	-3	.	.	.	.
CCOC(=O)c1cnc(-n2nc(C)cc2C)nc1NCc1ccc2c(c1)OCO2	14	20	2	58*	29	-5	-3	-33	1.6*	89*
Cc1nc2cc(-c3ccc(Cl)cc3)nn2c(NCCN(C)C)c1C	-11	33	-12	19*	-12	-3	-2	-3	-7	44*
COc1ccccc1OCC(=O)NCCCn1ccnc1	15	16	-12	-4	-14	1	.	.	.	.
CSc1nncc(/C(C)=N/O)n1	-5	7	-16	0	-8	-1	.	.	.	.
N#Cc1ccccc1Cn1c(=O)n(-c2ccc(CC(=O)NCc3ccco3)cc2)c(=O)c2sccc21	7	-50	-5	0	6	-2	.	.	.	.
COC(=O)CSc1ncnc2c1cnn2Cc1ccccc1	6	13	-2	-4	-2	-5	.	.	.	.
CN1CCN(c2ccc(NC(=O)c3ccc4c(c3)OCO4)cc2)CC1	6	1	2	18*	-10	-4	-4	0	-7	31*
COc1ccc(C(C(=O)NC(C)(C)C)N(C(=O)CNC(=O)c2cccs2)c2ccc(NC(C)=O)cc2)cc1OC (stereo unspecified)	9	-3	-3	1	-2	-1	.	.	.	.
CCOc1ccc(C(=O)Nc2ccc(N3CCN(C)CC3)cc2)cc1Br	17	20	-71	24*	-12	-3	-3	-3	-7	43*
COc1cccc(OCC(O)CN2CCC(CN3C(=O)c4cccc5cccc(c45)C3=O)CC2)c1 (stereo unspecified)	16	-7	-84	14*	-4	-1	-4	-1	-4	22*
Cn1cc(-c2ccccc2C(=O)O)c(=O)c2cc(Cl)ccc21	15	6	-3	13*	-1	0	-2	27*	0	18*
Cn1cc(C=O)c2cc(F)ccc21	13	56	6	1	-2	1	.	.	.	.
Cc1ncc(CO)c2cc(C(=O)Nc3ccccc3Cl)c(=Nc3cccc(C(N)=O)c3)oc12	-16	26	3	-2	9	-4	.	.	.	.
Cc1ccc2[nH]c(C)c(/C=C/c3cc[n+](C)cc3)c2c1	-6	-9	-23	16*	.	4	1	2	0	26*
O=C(COc1ccc2c3c(c(=O)oc2c1)CCC3)NCc1ccccn1	7	53	3	17*	0	1	-3	-1	-7	23*
SMILES	UBC9 SUMO inh	PHOSPHO1 block	NS3 helicase inh	VIM-2 inh	HCV core dimer	IMP-1 inh-1	IMP-1 inh-2	VIM-2 FRET ctr	TEM-1 inh	VIM-2 inh conf
COC(=O)c1ccc(Oc2c(C)oc3c(CN4CCN(C)CC4)c(O)ccc3c2=O)cc1	38	10	7	0	1	-1	.	.	.	.
O=C(O)c1cccc(NC(=S)N/N=C/c2cccc(O)c2)c1	-2	-25	1	32*	-1	-3	-5	28*	-9	16*
COc1ccc(-c2coc3c(C)c4oc(=O)c(CC(=O)O)c(C)c4cc23)cc1	24	5	15	16*	.	2	2	-3	-10	22*
CC(=O)C1=C(O)C(=O)N(c2ccc(C(=O)O)cc2)C1c1ccc([N+](=O)[O-])cc1 (stereo unspecified)	5	36	-1	1	-2	0	.	.	.	.
CCOc1ccc(NC(=O)CN(C)S(=O)(=O)c2ccc(-c3ccc(=O)[nH]n3)s2)cc1	8	38	7	0	32	0	.	.	.	.
Cc1nnc(N2CCOCC2)c2nn(-c3ccccc3)c(C)c12	7	-8	13	-1	6	-2	.	.	.	.
O=C(NCCN1C(=O)C2C3C=CC(C3)C2C1=O)Nc1cccnc1 (stereo unspecified)	4	-19	8	-6	-6	-4	.	.	.	.
CC1=Nc2ccc(C)cc2/C1=C/c1c(N)n2nc(CC(=O)N3CCOCC3)sc2nc1=O	20	15	-8	12*	-10	-1	-3	22*	-9	16*
CC(=O)Nc1ccc(Nc2cc(N(C)C)c3nonc3c2[N+](=O)[O-])cc1	8	6	-9	30*	.	-3	-3	-3	-6	36*
OCCNc1nc(-c2cccnc2)nc2ccccc12	0	7	12	2	-3	-1	.	.	.	.
COc1cc2c(cc1OC)/C(=C/C(=O)c1ccccc1F)NCC2	16	32	-6	-1	.	-4	.	.	.	.
